Test results: PMC10826612 (Food Chemistry: X, 2024)

Key:
[1] = target: T1, tyrosinase (TYR) (Agaricus bisporus, UniProt C7FF04); assay: Fluorescence quenching titration of TYR; assay type: binding
[2] = target: T1, tyrosinase (TYR); assay: Kinetic analysis of TYR; assay type: biochemical; settings: Lineweaver-Burk plot
[3] = target: T1, tyrosinase (TYR); assay: CD spectroscopy of TYR secondary structure; assay type: binding; settings: molar ratio 1:6
[4] = target: T1, tyrosinase (TYR); assay: UV spectra measurement of TYR with inhibitor; assay type: binding
[5] = test system: HEK-293 cells; assay: CCK-8 cell viability assay; assay type: cell-based, human; settings: in words
Procedure, shortened: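 Log-phase HEK-293 cells were seeded at 1 × 10^5 cells/well and held at 37 °C for 24 h. They were then exposed for 24 h to test compound at 4, 12, 36 or 108 µM, prepared in PBS. Wells were washed twice with PBS, and medium containing 10 % CCK-8 was added. Absorbance at 450 nm was read after 2 h.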

[6] = target: T1, tyrosinase (TYR); assay: ANS fluorescence assay; assay type: binding; settings: 6f 60 µM (533 nm at 0 µM)

T1 sequence (C7FF04 1-392): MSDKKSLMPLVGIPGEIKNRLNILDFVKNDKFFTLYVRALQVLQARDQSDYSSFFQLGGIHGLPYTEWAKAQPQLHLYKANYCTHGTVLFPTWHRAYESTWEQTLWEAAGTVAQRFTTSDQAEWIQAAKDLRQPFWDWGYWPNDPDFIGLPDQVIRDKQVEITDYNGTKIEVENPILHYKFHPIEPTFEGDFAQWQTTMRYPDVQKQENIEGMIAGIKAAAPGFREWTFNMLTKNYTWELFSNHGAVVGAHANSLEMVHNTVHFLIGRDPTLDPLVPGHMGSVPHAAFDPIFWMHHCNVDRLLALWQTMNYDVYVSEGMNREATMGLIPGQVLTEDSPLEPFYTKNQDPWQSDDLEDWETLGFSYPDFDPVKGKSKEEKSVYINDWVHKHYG

CCCc1cc(=O)oc2cc(OCc3cc(=O)c(O)co3)ccc12 [Compound 6f]
quenching constant Kq ([1]; Stern-Volmer plot): 3.95 × 10^12 L/mol S^-1
number of binding sites n ([1]; double reciprocal equation): 1.12
mode of action on TYR (quenching type) ([1]; multispectral experiments): static quenching
inhibition type [2]: mixed-type inhibitor
α-Helix content of TYR [3]: 32.50%
β-Turn content of TYR [3]: 17.20%
β-sheet content of TYR [3]: 17.50%
effect on the UV absorption peak of TYR at 280 nm [4]: significantly reduced the absorption peak of TYR at 280 nm
cytotoxicity [5]: low cytotoxicity
maximum emission wavelength of ANS-TYR fluorescence [6]: 500 nm
